Converted amounts (≈) assume the structure as drawn.
Legend:
[1] = test system: Staphylococcus epidermidis; assay: Minimum inhibitory concentration against Staphylococcus epidermis UC12084; format: functional
Procedure, shortened: (§1)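 MIC in µg/mL. S. aureus UC 9213 is methicillin-susceptible, and S. aureus UC 6685 and S. epidermidis UC 12084 are methicillin-resistant. E. faecalis UC 9217 and S. pneumoniae UC 9912 were also tested.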

Mus musculus [2] = assay: compound was tested against Staphylococcus aureus UC9213 the eperezolid administered (PO) in mouse positive control expressed as ED50 values.
Mus musculus [3] = assay: Compound was tested against Staphylococcus aureus UC9213 after po administration in mouse; format: functional
Procedure, shortened: (§2)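 Lethal systemic S. aureus infection in mice, with oral dosing. The ED50 is the dose in mg/kg body weight per dose that reduces mortality by 50%. The 95% confidence limits are −50% and +100% of the nominal value.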

Caco-2 [4] = assay: (§3) permeability assessment across a monolayer of caco-2 cells in presence of GSH in aqueous base.; format: functional, Homo sapiens
Enterococcus faecalis = assay: Minimum inhibitory concentration against Enterococcus faecalis UC9217; format: functional; procedure, shortened: as §1
Staphylococcus aureus [5] = assay: Minimum inhibitory concentration against Staphylococcus aureus UC6685; format: functional; procedure, shortened: as §1
Streptococcus pneumoniae = assay: Minimum inhibitory concentration Streptococcus pneumoniae UC9912; format: functional; procedure, shortened: as §1
Caco-2 [6] = assay: (§4) permeability assessment across a monolayer of caco-2 cells in absence of GSH in aqueous base.; format: functional, Homo sapiens
Staphylococcus aureus [7] = assay: Minimum inhibitory concentration against Staphylococcus aureus UC9213; format: functional; procedure, shortened: as §1
Caco-2 [8] = assay: (§5) permeability assessment across […]; format: functional, Homo sapiens
Staphylococcus aureus [9] = assay: compound was tested against Staphylococcus aureus UC9213 the eperezolid administered positive control expressed as ED50 values.; format: functional
Procedure, shortened: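 Eperezolid was given orally in the same lethal systemic mouse S. aureus trial as the test agents. The ED50 is the mg/kg/dose that reduces mortality by 50%.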

Staphylococcus aureus [10] = assay: compound was tested against Staphylococcus aureus UC9213 after po administration.; format: functional; procedure, shortened: as §2
Caco-2 [11] = assay: as §4; format: functional
Caco-2 [12] = assay: as §3; format: functional
Caco-2 [13] = assay: as §5; format: functional
Caco-2 [14] = assay: as §5; format: functional; remark: listed apart in the source
Mus musculus [15] = assay: compound was tested against Staphylococcus aureus UC9213 the vancomycin administered (sc) in mouse positive control expressed as ED50 values.; format: functional

Row | Compound | MIC [1] [µg/mL] | ED50 (Mus musculus [2]) [mg/kg] | ED50 (Mus musculus [3]) [mg/kg] | [A] (Caco-2 [4]) [µM] | MIC (Enterococcus faecalis) [µg/mL] | MIC (Staphylococcus aureus [5]) [µg/mL] | MIC (Streptococcus pneumoniae) [µg/mL] | [A] (Caco-2 [6]) [µM] | MIC (Staphylococcus aureus [7]) [µg/mL] | [EA] (Caco-2 [8]) [µM] | ED50 (Staphylococcus aureus [9]) [mg/kg] | ED50 (Staphylococcus aureus [10]) [mg/kg] | [A] (Caco-2 [11]) [µM] | [A] (Caco-2 [12]) [µM] | [EA] (Caco-2 [13]) [µM] | [EA] (Caco-2 [14]) [µM] | ED50 (Mus musculus [15]) [mg/kg]
1 | CC(=O)NC[C@H]1CN(c2ccc(N3CCN(c4ccccn4)CC3)c(F)c2)C(=O)O1 | 1 (≈ 2.42 µM) | 6 | 11.2 | 37 | 2 (≈ 4.84 µM) | 2 (≈ 4.84 µM) | 0.5 (≈ 1.21 µM) | 37 | 4 (≈ 9.67 µM) |  |  |  |  |  |  |  | 
2 | CC(=O)NC[C@H]1CN(c2ccc(N3CCN(c4cc(C#N)ccn4)CC3)c(F)c2)C(=O)O1 | 1 (≈ 2.28 µM) |  |  |  | 1 (≈ 2.28 µM) | 1 (≈ 2.28 µM) | 0.5 (≈ 1.14 µM) |  | 1 (≈ 2.28 µM) |  |  |  |  |  |  |  | 
3 | CC(=O)NC[C@H]1CN(c2ccc(N3CCN(c4ccncn4)CC3)c(F)c2)C(=O)O1 | 1 (≈ 2.41 µM) | 1.8 | 4.4 | 40 | 1 (≈ 2.41 µM) | 2 (≈ 4.83 µM) | 0.5 (≈ 1.21 µM) | 40 | 2 (≈ 4.83 µM) | 50 |  |  |  |  |  |  | 
4 | CC(=O)NC[C@H]1CN(c2ccc(N3CCN(c4ncccc4C#N)CC3)c(F)c2)C(=O)O1 | 0.5 (≈ 1.14 µM) | 3.2 | > 20 |  | 1 (≈ 2.28 µM) | 2 (≈ 4.56 µM) | 0.5 (≈ 1.14 µM) |  | 2 (≈ 4.56 µM) |  |  |  |  |  |  |  | 
5 | CC(=O)NC[C@H]1CN(c2ccc(N3CCN(c4ccnc(C)c4)CC3)c(F)c2)C(=O)O1 | 0.5 (≈ 1.17 µM) |  |  |  | 2 (≈ 4.68 µM) | 2 (≈ 4.68 µM) | 0.25 (≈ 0.585 µM) |  | 4 (≈ 9.36 µM) |  |  |  |  |  |  |  | 
6 | CC(=O)NC[C@H]1CN(c2ccc(N3CCN(c4c(Cl)c(Cl)nc(Cl)c4Cl)CC3)c(F)c2)C(=O)O1 | > 16 |  |  |  | > 16 | > 16 | > 16 |  | > 16 |  |  |  |  |  |  |  | 
7 | CC(=O)NC[C@H]1CN(c2ccc(N3CCN(c4cccc(Br)n4)CC3)c(F)c2)C(=O)O1 | 0.5 (≈ 1.02 µM) |  |  | 2.6 | 1 (≈ 2.03 µM) | 1 (≈ 2.03 µM) | 0.5 (≈ 1.02 µM) | 2.6 | 2 (≈ 4.06 µM) | 50 | 2.7 | > 20 |  |  |  |  | 
8 | CC(=O)NC[C@H]1CN(c2ccc(N3CCN(c4cc(NC(C)=O)c(Cl)nn4)CC3)c(F)c2)C(=O)O1 | 16 (≈ 31.6 µM) |  |  |  | > 16 | > 16 | 4 (≈ 7.91 µM) |  | > 16 |  |  |  |  |  |  |  | 
9 | CC(=O)NC[C@H]1CN(c2ccc(N3CCN(c4ncccn4)CC3)c(F)c2)C(=O)O1 | 0.5 (≈ 1.21 µM) | 6.2 | 6 |  | 2 (≈ 4.83 µM) | 2 (≈ 4.83 µM) | 0.5 (≈ 1.21 µM) |  | 2 (≈ 4.83 µM) |  |  |  |  |  |  |  | 
10 | CC(=O)NC[C@H]1CN(c2ccc(N3CCN(c4ccncc4)CC3)c(F)c2)C(=O)O1 | 0.5 (≈ 1.21 µM) |  |  |  | 2 (≈ 4.84 µM) | 2 (≈ 4.84 µM) | < 0.125 |  | 4 (≈ 9.67 µM) |  |  |  |  |  |  |  | 
11 | CC(=O)NC[C@H]1CN(c2ccc(N3CCN(c4ccc5nc(C)c(C(C)=O)n5n4)CC3)c(F)c2)C(=O)O1 | 1 (≈ 1.96 µM) |  |  |  | 4 (≈ 7.85 µM) | 4 (≈ 7.85 µM) | 0.5 (≈ 0.981 µM) |  | 4 (≈ 7.85 µM) |  |  |  |  |  |  |  | 
12 | CC(=O)NC[C@H]1CN(c2ccc(N3CCN(c4cnnc(Cl)c4Cl)CC3)c(F)c2)C(=O)O1 | 1 (≈ 2.07 µM) |  |  |  | 2 (≈ 4.14 µM) | 2 (≈ 4.14 µM) | 0.5 (≈ 1.03 µM) |  | 2 (≈ 4.14 µM) |  | 3.2 | > 20 | 34 | 34 | 50 | 0 | 
13 | CC(=O)NC[C@H]1CN(c2ccc(N3CCN(c4ccnc5ccccc45)CC3)c(F)c2)C(=O)O1 | 0.5 (≈ 1.08 µM) |  |  |  | 2 (≈ 4.31 µM) | 2 (≈ 4.31 µM) | 0.25 (≈ 0.539 µM) |  | 2 (≈ 4.31 µM) |  |  |  |  |  |  |  | 
14 | CC(=O)NC[C@H]1CN(c2ccc(N3CCN(c4cccnn4)CC3)c(F)c2)C(=O)O1 | 0.5 (≈ 1.21 µM) | 8.7 | 8.8 | 36 | 2 (≈ 4.83 µM) | 2 (≈ 4.83 µM) | 0.5 (≈ 1.21 µM) |  | 4 (≈ 9.65 µM) |  |  |  |  |  |  |  | 
15 | CC(=O)NC[C@H]1CN(c2ccc(N3CCN(c4cccc(F)n4)CC3)c(F)c2)C(=O)O1 | 1 (≈ 2.32 µM) |  |  |  | 2 (≈ 4.64 µM) | 2 (≈ 4.64 µM) | 0.5 (≈ 1.16 µM) |  | 2 (≈ 4.64 µM) |  |  |  |  |  |  |  | 
16 | CC(=O)NC[C@H]1CN(c2ccc(N3CCN(C(=O)CO)CC3)c(F)c2)C(=O)O1 [EPEREZOLID] | 0.5 (≈ 1.27 µM) |  | 1.9 |  | 2 (≈ 5.07 µM) | 1 (≈ 2.54 µM) | 0.5 (≈ 1.27 µM) |  | 4 (≈ 10.1 µM) |  |  |  |  |  |  |  | 3.9
17 | CC(=O)NC[C@H]1CN(c2ccc(N3CCOCC3)c(F)c2)C(=O)O1 [LINEZOLID] | 1 (≈ 2.96 µM) |  | 5.6 |  |  |  |  |  |  |  |  |  |  |  |  |  | 3.9

Reference: ChEMBL document CHEMBL1131631, “Piperazinyl oxazolidinone antibacterial agents containing a pyridine, diazene, or triazene heteroaromatic ring” (1998)
